In PubChem BioAssay AID492983 (Johns Hopkins Ion Channel Center, 2010):

Target: Short transient receptor potential channel 4 (Mus musculus) (UniProt Q9QUQ5)
Experiment: inhibitors of receptor-activated mouse TRPC4 currents – cell-based, manual patch clamp, HEK TRPC4beta/mu-opioid, orthogonal assay, SAR follow-up (AID 492983)
Conditions: whole-cell patch clamp currents, at 1 µM, stronger effect = higher value
Outline: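 System – HEK293 cells expressing TRPC4beta and mu-opioid receptor · Dosing – single test compound dose of 1 µM · Timing – over 2 min compound pretreatment, room temperature (22 °C) · Buffer or medium – ~400 nM free Ca2+ internal, pH 7.4 external · Detection – whole-cell patch clamp, 0 mV holding potential, -100 to +100 mV ramps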

Chain of Short transient receptor potential channel 4 (Mus musculus) (Q9QUQ5 whole entry, looked up): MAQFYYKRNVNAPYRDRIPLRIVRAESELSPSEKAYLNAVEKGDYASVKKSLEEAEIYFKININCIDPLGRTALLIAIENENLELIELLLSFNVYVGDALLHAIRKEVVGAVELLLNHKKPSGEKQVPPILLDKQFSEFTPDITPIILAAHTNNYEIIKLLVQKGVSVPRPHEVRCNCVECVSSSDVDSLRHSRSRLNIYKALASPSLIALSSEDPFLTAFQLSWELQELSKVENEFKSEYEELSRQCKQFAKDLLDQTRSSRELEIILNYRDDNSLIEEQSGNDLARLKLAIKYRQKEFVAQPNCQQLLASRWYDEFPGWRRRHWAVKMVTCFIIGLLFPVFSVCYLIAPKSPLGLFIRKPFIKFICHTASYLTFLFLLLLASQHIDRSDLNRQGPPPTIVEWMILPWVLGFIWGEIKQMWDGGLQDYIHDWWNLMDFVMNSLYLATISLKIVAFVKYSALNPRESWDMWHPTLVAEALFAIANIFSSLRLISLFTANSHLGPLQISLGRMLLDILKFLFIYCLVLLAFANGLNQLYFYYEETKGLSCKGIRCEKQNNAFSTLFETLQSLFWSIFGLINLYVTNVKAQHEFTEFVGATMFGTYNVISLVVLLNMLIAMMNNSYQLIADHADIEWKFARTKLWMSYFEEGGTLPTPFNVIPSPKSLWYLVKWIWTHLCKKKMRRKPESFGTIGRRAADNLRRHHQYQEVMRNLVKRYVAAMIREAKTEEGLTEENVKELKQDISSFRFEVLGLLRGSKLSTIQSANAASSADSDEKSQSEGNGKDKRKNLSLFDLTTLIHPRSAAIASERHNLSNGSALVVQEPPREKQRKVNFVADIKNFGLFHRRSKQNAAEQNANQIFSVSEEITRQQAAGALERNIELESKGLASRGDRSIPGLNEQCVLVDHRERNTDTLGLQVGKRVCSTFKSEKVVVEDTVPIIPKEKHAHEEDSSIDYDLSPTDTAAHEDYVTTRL

With Cc1cc(N2CCCCC2)nc2ccccc12 the inhibition at -100 mV was 69.5% and the inhibition at +100 mV (measured here: outward current at +100 mV) was 29.2%.
